Measurements reported in ChEMBL document CHEMBL1944502, “Efficient synthesis and anti-enteroviral activity of 9-arylpurines” (Eur J Med Chem, 2012).

Key:
[1] = Antiviral activity against Coxsackievirus B3 Nancy infected in african green monkey Vero cells assessed as inhibition of virus-induced cell death after 3 days by spectrophotometry based MTS/PMS assay; format: functional, Coxsackievirus B3 (strain Nancy); settings: Enterovirus B, 72 h
Procedure, shortened: (§1)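 Infected cells in 96-well plates received serial compound dilutions plus 100 CCID50 of virus. They were incubated 3 days, until full CPE appeared in untreated virus controls, at 37 °C (35 °C for rhinovirus 14). Viability was read by MTS/PMS at OD 498 nm and converted to % of controls. EC50 was obtained by linear interpolation. Runs were at least triplicate, with microscopic confirmation.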

[2] = Cytotoxicity against African green monkey Vero cells after 3 days by spectrophotometry based MTS/PMS assay; format: cell-based; settings: chlorocebus sabaeus
Procedure, shortened: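 Uninfected Vero cultures were handled as in the antiviral set-up: serial compound dilutions for 3 days. Overall metabolism was read by MTS/PMS, and raw values were converted to % of controls. CC50 (50% inhibition of cell metabolism) was obtained by linear interpolation. Each experiment was repeated at least three times.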

[3] = system: Vero; experiment: Cytotoxicity against Coxsackievirus B3 Nancy infected African green monkey Vero cells assessed as change in cell morphology at EC50 after 3 days by microscopic analysis; format: cell-based; settings: chlorocebus sabaeus, 72 h
Procedure, shortened: (§2)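 Infected, compound-treated wells were inspected microscopically after the 3-day antiviral incubation. The check looked for virus-induced CPE and for compound-induced alteration of cell morphology, compared with uninfected, untreated control cells.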

[4] = system: Poliovirus 1; experiment: Antiviral activity against Poliovirus type 1 Sabin infected in BGM cells assessed as inhibition of virus-induced cell death after 3 days by spectrophotometry based MTS/PMS assay; format: functional; settings: Enterovirus C, 72 h
[5] = Antiviral activity against Enterovirus 71 BRCR infected in human RD cells assessed as inhibition of virus-induced cell death after 3 days by spectrophotometry based MTS/PMS assay; format: functional, Human enterovirus 71 (strain BRCR); settings: Enterovirus A, 72 h; procedure, shortened: as §1
[6] = Antiviral activity against Echovirus 11 Gregory infected in BGM cells assessed as inhibition of virus-induced cell death after 3 days by spectrophotometry based MTS/PMS assay; format: functional, Echovirus 11 (strain Gregory); settings: Enterovirus B, 72 h; procedure, shortened: as §1
[7] = Cytotoxicity against Echovirus 11 Gregory infected BGM cells assessed as change in cell morphology at EC50 after 3 days by microscopic analysis; format: cell-based; settings: chlorocebus aethiops, 72 h; procedure, shortened: as §2
[8] = system: Coxsackievirus B4; experiment: Antiviral activity against Coxsackievirus B4 E2 Edwards infected in african green monkey Vero cells assessed as inhibition of virus-induced cytopathogenicity after 3 days by spectrophotometry based MTS/PMS assay; format: functional, organism-based; settings: Enterovirus B, 72 h; procedure, shortened: as §1
[9] = system: rhinovirus B14; experiment: Antiviral activity against Human rhinovirus 14 infected in human HeLa cells assessed as inhibition of virus-induced cytopathogenicity after 3 days by spectrophotometry based MTS/PMS assay; format: functional, organism-based; settings: Rhinovirus B, 72 h; procedure, shortened: as §1
[10] = Antiviral activity against drug-resistant Coxsackievirus B3 Nancy infected in african green monkey Vero cells assessed as inhibition of virus-induced cell death after 3 days by spectrophotometry based MTS/PMS assay; format: functional, Coxsackievirus B3 (strain Nancy); settings: Enterovirus B, 72 h
[11] = system: Vero; experiment: Cytotoxicity against Coxsackievirus B4 E2 Edwards infected african green monkey Vero cells assessed as change in cell morphology at EC50 after 3 days by microscopic analysis; format: cell-based; settings: chlorocebus sabaeus, 72 h; procedure, shortened: as §2

SMILES	EC50 [1] [µM]	CC50 at 72 h [2] [µM]	Activity [3]	EC90 [1] [µM]	EC50 [4] [µM]	EC50 [5] [µM]	EC50 [6] [µM]	Activity [7]	EC50 [8] [µM]	EC50 [9] [µM]	EC50 [10] [µM]	Activity [11]
CC(=O)N(C)c1cccc(-n2cnc3c(Cl)ncnc32)c1	7.8	> 100	Non-toxic									
Cc1nc(Cl)c2ncn(-c3cccc(N(C)C)c3)c2n1	12	> 100	Non-toxic	28								
CC(=O)N(C)c1cccc(-n2cnc3c(Cl)nc(C)nc32)c1	6.1	307	Non-toxic	8.3	> 158	> 158	20	Non-toxic	13	> 100	> 50	Non-toxic
Cc1nc(Cl)c2ncn(-c3cccc(N4CCOC4=O)c3)c2n1	10.6	> 200	Non-toxic	15.6								
CC(=O)c1cccc(-n2cnc3c(Cl)ncnc32)c1		> 100	Non-toxic		> 100		21.6		28.8	> 100	> 100	Non-toxic
CCOC(=O)Oc1nc2c(Cl)nc(C)nc2n1-c1cccc(N(C)C)c1	12.6	131	Non-toxic	19.9								
CN(C)c1cccc(-n2cnc3c(Cl)ncnc32)c1	3.8	> 100	Non-toxic	5	> 100	> 100	12.5		6.9	> 100	> 100	Non-toxic
Fc1cccc(F)c1[C@@H]1SCc2nc3cc(C(F)(F)F)ccc3n21		> 100	Non-toxic									
CCN(C(C)=O)c1cccc(-n2cnc3c(Cl)nc(C)nc32)c1	6.1	> 200	Non-toxic	10.9								
CN(C)c1cccc(-n2c(=O)[nH]c3c(Cl)ncnc32)c1	16	> 100	Non-toxic	26								
CC(C)S(=O)(=O)n1c(N)nc2ccc(/C(=N/O)c3ccccc3)cc21 [ENVIROXIME]		> 100	Non-toxic								1.3	
Cc1nc(Cl)c2[nH]c(=O)n(-c3cccc(N(C)C)c3)c2n1	10	> 100	Non-toxic	15								
CC(=O)c1cccc(-n2c(=O)[nH]c3c(Cl)nc(C)nc32)c1		> 100	Non-toxic									
O=C1OCCN1c1cccc(-n2cnc3c(Cl)ncnc32)c1	33.7	> 200	Non-toxic	47.5								
Cc1nc(Cl)c2ncn(-c3cccc(C(C)(C)O)c3)c2n1		> 100	Non-toxic									
Cc1nc(Cl)c2[nH]c(=O)n(-c3cccc(N4CCOC4=O)c3)c2n1	25.4	> 200	Non-toxic	33.5								
Cc1nc(Cl)c2c(n1)n(-c1cccc(N(C)C)c1)c(=O)n2C	11.3	> 200	Non-toxic	18.2								
O=C1OCCN1c1cccc(-n2c(=O)[nH]c3c(Cl)ncnc32)c1	8.9	> 200	Non-toxic	15.3	> 151	> 151	86.9		24.1	> 100		Non-toxic
CC(=O)Nc1cccc(-n2cnc3c(Cl)nc(C)nc32)c1	11.8	> 200	Non-toxic	17.5								
CC(=O)N(CC1CC1)c1cccc(-n2cnc3c(Cl)nc(C)nc32)c1	34.5	> 200	Non-toxic	52.3								
CC(=O)Nc1cccc(-n2cnc3c(Cl)ncnc32)c1	18.5	> 174		24.2	> 174	> 174	20.8	Non-toxic	12.1	> 100	> 50	Non-toxic
CCOc1ncnc2c1ncn2-c1cccc(NCCO)c1	> 200	> 200		> 200								
Cc1nc(Cl)c2nc(OC(=O)Oc3ccccc3)n(-c3cccc(N(C)C)c3)c2n1	13.6	75.9		14.8								
CCN(CC)c1cccc(-n2cnc3c(Cl)ncnc32)c1	15	> 100	Non-toxic	23								
CCN(CC)c1cccc(-n2cnc3c(Cl)nc(C)nc32)c1	10	> 100	Non-toxic	15								
Cc1nc(Cl)c2ncn(-c3ccc(N(C)C)cc3)c2n1	11	> 100	Non-toxic									
CN(C)c1ccc(-n2cnc3c(Cl)ncnc32)cc1	6.3	> 100	Non-toxic									
